Experimental data pooled from the literature.
Lines come from different studies, so protocols differ.
Target: Casein kinase I isoform gamma-3 (CSNK1G3, Homo sapiens, UniProt Q9Y6M4)

COc1cc2ncnc(Nc3ccc(Oc4ccccc4)c(C)c3C)c2cc1OC
inhibition (enzyme activity; inhibitor; 1 µM): 3%

Cn1c2c(c3ccc(Cl)c(Cl)c31)C(C#N)C(C)(C)NC2=O (centres unmarked)
ΔTm (thermal stability; DSF; 10 µM): 0.5 °C

O=C1NC(=O)c2cc(Nc3ccc(F)cc3)c(Nc3ccc(F)cc3)cc21
remaining signal (cell-free assay; 0.5 µM): 90.7%

Cn1c2c(Cl)c(Cl)ccc2c2cn[nH]c(=O)c21
ΔTm (thermal stability; DSF; 10 µM): -0.1 °C

COc1ccc2c(O[C@@H]3C[C@H]4C(=O)N[C@]5(C(=O)O)CC5/C=C\CCCCC[C@H](NC(=O)OC5CCCC5)C(=O)N4C3)cc(-c3csc(NC(=O)C(C)C)n3)nc2c1C (some centres unmarked)
remaining binding (cell-free assay; competition with immobilised ligand; 1 µM): 100%

Cn1c2c(Cl)c(Cl)ccc2c2cc(N)[nH]c(=O)c21
ΔTm (thermal stability; DSF; 10 µM): 0.1 °C

CO[C@@H](C)c1c(Nc2ccc([C@@H](N(C)C(=O)C3CCS(=O)(=O)CC3)C(F)(F)F)cc2)cnc2cc(Cl)nn12
remaining binding (cell-free assay; competition with immobilised ligand; 1 µM): 71%

Cn1c2c(c3ccc(Cl)c(Cl)c31)C(C#N)C1(CCOCC1)NC2=O (centres unmarked)
ΔTm (thermal stability; DSF; 10 µM): 0.2 °C

O=C1Nc2ccc(Cl)cc2C1=Cc1cc(Cl)c(O)c(Cl)c1
remaining signal (cell-free assay; 0.5 µM): 93%

CNC(=O)c1cc(Oc2ccc(NC(=O)Nc3ccc(Cl)c(C(F)(F)F)c3)cc2)ccn1
inhibition (enzyme activity; inhibitor; 0.3 µM): -4%

O=C(NC[C@@H]1[C@H]2CN(C(=O)OCc3cc(C(F)(F)F)cc(C(F)(F)F)c3)C[C@@H]12)c1ccc2[nH]nnc2c1
remaining binding (cell-free assay; competition with immobilised ligand; 1 µM): 89%

COc1cc2ncnc(Nc3ccc(F)c(Cl)c3)c2cc1OCCCN1CCOCC1
remaining signal (cell-free assay; 0.5 µM): 103%

O=C(Nc1cnn(-c2csc(C(=O)NC3COC3)c2)c1)Nc1c(F)cccc1Cl
remaining activity (enzyme activity; inhibitor; 5 µM): 92.6%

CCS(=O)(=O)c1cc2cc(C[C@@](O)(CC(C)(C)c3ccc(F)cc3C(N)=O)C(F)(F)F)[nH]c2cn1
remaining binding (cell-free assay; competition with immobilised ligand; 1 µM): 100%

Cn1c2c(c3ccc(Cl)c(Cl)c31)C(C#N)C1(CCN(C(=O)OC(C)(C)C)CC1)NC2=O (racemic)
ΔTm (thermal stability; DSF; 10 µM): -0.1 °C

O=C(O)c1cc(-c2ccc(C3CCNCC3)cc2)c2ccc(-c3ccc(C(F)(F)F)cc3)cc2c1
remaining binding (cell-free assay; competition with immobilised ligand; 1 µM): 100%

C[C@@H]1CCN(C(=O)CC#N)C[C@@H]1N(C)c1ncnc2[nH]ccc12
remaining signal (cell-free assay; inhibitor; 0.5 µM): 101%

C[C@@]1(Cc2ccc(C#N)cc2)C(=O)N(c2cc(Cl)cc(Cl)c2)c2ncc(C(=O)NC3(c4nc(C5CCC5)no4)CC3)n21
remaining binding (cell-free assay; competition with immobilised ligand; 1 µM): 100%

COc1cc2c(N3CCN(C(=O)Nc4ccc(OC(C)C)cc4)CC3)ncnc2cc1OCCCN1CCCCC1
remaining signal (cell-free assay; 0.5 µM): 95%

O=C(N[C@H]1CCCCC/C=C\C2C[C@@]2(C(=O)O)NC(=O)[C@@H]2C[C@@H](Oc3ccncc3)CN2C1=O)OC1CCCC1 (some centres unmarked)
remaining binding (binding; competition with immobilised ligand; 1 µM): 100%

CCN1CCC2(CC1)NC(=O)c1c(c3ccc(Cl)c(Cl)c3n1C)C2C#N (racemic)
ΔTm (thermal stability; DSF; 10 µM): 0.8 °C

Cc1ccc(C(=O)Nc2ccc(CN3CCN(C)CC3)c(C(F)(F)F)c2)cc1C#Cc1cnc2cccnn12
remaining activity (enzyme activity; inhibitor; 23.5 nM): 97%

O=C(O)[C@@H]1[C@@H](Cn2nnc3ccccc3c2=O)CC[C@H]1C(=O)c1ccc(OCCC2CCOCC2)cc1
remaining binding (cell-free assay; competition with immobilised ligand; 1 µM): 100%

CC(C)(C)c1nc2c(s1)c1nc(N)ncc1c1ccc(NS(=O)(=O)c3c(F)cccc3F)c(F)c12
remaining activity (enzyme activity; inhibitor; radiometric; 1 µM): 86%

Cc1cc(NC(=O)c2cccc3cc(-c4cccc5[nH]nc(N)c45)ccc23)ccc1F
activity vs control (enzyme activity; inhibitor; 0.1 µM): 107%

CCCS(=O)(=O)Nc1ccc(F)c(C(=O)c2c[nH]c3ncc(-c4ccc(Cl)cc4)cc23)c1F
inhibition (enzyme activity; inhibitor; 1 µM): < 10%

COc1cc(Cl)c(C(=O)N[C@@H](CN[C@H]2CC[C@@H](N)CC2)Cc2ccc(C#N)cc2)cc1-c1ccc(CN[C@H](C)c2ccc(C)cc2)o1
remaining activity (enzyme activity; inhibitor; 1 µM): 96%

Cc1ccc(Nc2nccc(N(C)c3ccc4c(C)n(C)nc4c3)n2)cc1S(N)(=O)=O
inhibition (enzyme activity; inhibitor; 0.3 µM): -8%

CN(c1nccc(-c2cnn3ncccc23)n1)C1CC1
remaining binding (binding; 1 µM): 100%
